As a reminder, the IC50 is the concentration that gives 50% inhibition.

The source made the active and inactive calls. No cut-off for these calls is given here.

What all share (format): functional, cell-based
For experiment [1], the system named is HeLa. Briefly: Induction of apoptosis in human HeLa cells assessed as no change in mitochondrial potential at 100 nM after 48 hrs using JC-1 staining by flow cytometry. In general terms: Flow cytometry measures light scatter and fluorescence of single cells or particles in a stream.
Experiment [2] relates to HeLa. Briefly: Induction of apoptosis in human HeLa cells assessed as decrease in Bax expression at […] after 48 hrs by Western blot analysis. The procedure, abridged: (§1)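 Treated HeLa whole-cell lysates separated by SDS-PAGE and immunoblotted for PARP cleavage, Bcl-2, Bax, pro-caspase-9 and pro-caspase-2.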
In general terms: Immunoblotting shows a protein as a band on a membrane.

For experiment [3], the system named is Jurkat. Briefly: Induction of apoptosis in human Jurkat cells assessed as formation of large cells at 10 uM after 24 to 48 hrs using Giemsa's staining by microscopic analysis. The procedure, abridged: (§2)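 Giemsa staining, then light-microscope examination of cell morphology. HeLa and Jurkat cells were exposed to compound for 24 and 48 h. Magnification 60×.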

Experiment [4] deals with HeLa. Briefly: Induction of apoptosis in human HeLa cells assessed as increase in annexin-V positive cells after 24 hrs by annexin-V-FITC and propidium iodide staining based flow cytometry. The procedure, abridged:
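Biparametric flow cytometry after annexin-V immunolabelling plus propidium iodide, separating live, early apoptotic, late apoptotic and necrotic cells; HeLa incubated for 24 or 48 h.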

The test system of experiment [5] is HeLa. Briefly: Antiproliferative activity against human HeLa cells assessed as growth inhibition after 72 hrs by MTT assay.
The test system of experiment [6] is HeLa. Briefly: Induction of apoptosis in human HeLa cells assessed as formation of large cells at 100 uM after 24 to 48 hrs using Giemsa's staining by microscopic analysis. The procedure, abridged:
(§3)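 HeLa treated 48 h, Giemsa stained and examined by light microscopy at 60× magnification.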

Experiment [7] relates to Jurkat. Briefly: Cell cycle arrest in human Jurkat cells assessed as decrease of cell population at S phase at 1 to 100 nM after 48 hrs using propidium iodide staining by flow cytometry.
Experiment [8] relates to Jurkat. Briefly: Induction of apoptosis in human Jurkat cells assessed as formation of large cells at 100 uM after 24 to 48 hrs using Giemsa's staining by microscopic analysis. The procedure, abridged: as §2
Experiment [9] deals with HeLa. Briefly: Cell cycle arrest in human HeLa cells assessed as decrease of cell population at S phase at 100 nM after 24 hrs using propidium iodide staining by flow cytometry.
The subject of experiment [10] is HeLa. Briefly: Induction of apoptosis in human HeLa cells assessed as increase in phospho-gammaH2AX expression at […] after 48 hrs by Western blot analysis. The procedure, abridged:
(§4)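 HeLa treated for 24 or 48 h; whole-cell lysates run on SDS-PAGE and blotted for phospho-γH2AX (Ser139).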

Experiment [11] has as its system HeLa. Briefly: Induction of apoptosis in human HeLa cells assessed as multinucleation at 10 uM after 24 to 48 hrs using Giemsa's staining by microscopic analysis. The procedure, abridged: as §2
For experiment [12], the system named is HeLa. Briefly: Induction of apoptosis in human HeLa cells assessed as abnormal mitotic figures at 10 uM after 24 to 48 hrs using Giemsa's staining by microscopic analysis. The procedure, abridged: as §3
In experiment [13] the test system is Jurkat. Briefly: Induction of apoptosis in human Jurkat cells assessed as multinucleation at 10 uM after 24 to 48 hrs using Giemsa's staining by microscopic analysis. The procedure, abridged:
as §2

The next experiment deals with K562. Briefly: Antiproliferative activity against human K562 cells assessed as growth inhibition after 72 hrs by MTT assay. Conditions: K562, 72 h.
Experiment [14] has as its system HeLa. Briefly: Induction of apoptosis in human HeLa cells assessed as increase in phospho-gammaH2AX expression at […] after 24 hrs by Western blot analysis. The essentials:
as §4

The next experiment deals with HT-29. Briefly: Antiproliferative activity against human HT-29 cells assessed as growth inhibition after 72 hrs by MTT assay. To be noted: HT-29, 72 h.
In experiment [15] the test system is HeLa. Briefly: Induction of apoptosis in human HeLa cells assessed activation of caspase 9 at […] after 24 hrs by Western blot analysis. The essentials: as §1
The test system of experiment [16] is HeLa. Briefly: Cell cycle arrest in human HeLa cells assessed as decrease of cell population at G1 phase at 1 to 100 nM after 48 hrs using propidium iodide staining by flow cytometry.
In experiment [17] the test system is Jurkat. Briefly: Induction of apoptosis in human Jurkat cells assessed as DNA condensation at 100 uM after 24 to 48 hrs using Giemsa's staining by microscopic analysis. The procedure, abridged: as §2

As for `CCOc1ccc(-c2sc(N)nc2-c2cc(OC)c(OC)c(OC)c2)cc1`, the outcome in the experiment with HeLa [1] and in the experiment on HeLa [15] was inactive. Also, the outcome with HeLa [2], in the experiment with Jurkat [3], in the experiment with HeLa [6], with Jurkat [7], with Jurkat [8] and in the experiment with HeLa [9] was Active. Moreover, the result with HeLa [10], with HeLa [11], with HeLa [12], with Jurkat [13], in the experiment with HeLa [14] and in the experiment on HeLa [16] was Active. The result in the experiment on Jurkat [17] was Active. Moreover, the Activity result in the experiment with HeLa [4] is “Dose-dependent effect”. Besides, the half-inhibitory concentration (IC50) came out at 0.03 nM in the experiment on HeLa [5], 0.07 nM in the experiment with K562 and 38.2 nM with HT-29.

Source of the values: ChEMBL document CHEMBL1799956, “Convergent synthesis and biological evaluation of 2-amino-4-(3',4',5'-trimethoxyphenyl)-5-aryl thiazoles as microtubule targeting agents” (J Med Chem, 2011).
